Legend:
Assay type in all cases: in vivo, human
[1] = tested on: healthy Japanese male subjects; experiment: Safety and tolerability of single doses; details: single s.c. 0.3 U/kg, healthy Japanese men; all TEAEs mild or moderate
[2] = tested on: healthy Japanese male subjects; experiment: 10-hour euglycemic clamp; details: ratio of geometric means, linear mixed effects model, n = 36, 95%CI
Summary of the method: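 Randomized double-blind 2-period crossover, single s.c. 0.3 U/kg per period, 7–18 day washout. After ≥10 h overnight fast, baseline BG was the mean of readings at –30, –20, –10 and –1 min (clamp skipped if <70 mg/dL). BG measured every 1 min; 10% glucose infusion auto-adjusted to hold BG 5 mg/dL below baseline for 10 h. Body-weight-standardized GIR smoothed (LOESS, tension 0.06). Log-parameters analysed by mixed model (period, sequence, treatment fixed; subject random), back-transformed.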

[3] = Plasma insulin lispro pharmacokinetics after a single subcutaneous dose; details: for median tmax: healthy Japanese men, single s.c. 0.3 U/kg, plasma, n = 36
Summary of the method: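 Venous blood drawn into K-EDTA tubes predose, then every 15–60 min over the 10 h clamp. Samples centrifuged within 20 min; plasma held at –60 to –80°C. Analysis by LC-MS/MS specific for lispro over endogenous insulin: protein precipitation plus solid-phase extraction, bovine insulin internal standard, C18 gradient at 40°C. Calibration was 1/x2-weighted linear over 100–8000 pg/mL. Noncompartmental parameters; log-values by mixed model, ratios back-transformed.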

[4] = ratio of geometric means, linear mixed effects model, n = 36, 90%CI

| Substance | Tolerability of single doses [1] | GIRmax, Mean Ratio SAR‐Lis/Ly‐Lis‐Jp, point estimate (95%CI) [2] | GIR‐AUC0‐10h, Mean Ratio SAR‐Lis/Ly‐Lis‐Jp, point estimate (95%CI) [2] | median tmax [3] | AUCinf, Mean Ratio SAR‐Lis/Ly‐Lis‐Jp, point estimate (90%CI) [3, 4] | AUClast, Mean Ratio SAR‐Lis/Ly‐Lis‐Jp, point estimate (90%CI) [3, 4] | Cmax, Mean Ratio SAR‐Lis/Ly‐Lis‐Jp, point estimate (90%CI) [3, 4] | t1/2z, Mean Ratio SAR‐Lis/Ly‐Lis‐Jp, point estimate (90%CI) [3, 4] |
| --- | --- | --- | --- | --- | --- | --- | --- | --- |
| insulin lispro [SAR‐Lis] | well tolerated | 1.07 (1.00‐1.15) | 1.07 (0.99‐1.15) | 1 h | 1.00 (0.97‐1.02) | 1.00 (0.97‐1.02) | 0.99 (0.93‐1.05) | 1.03 (0.96‐1.11) |
| insulin lispro [Ly‐Lis‐Jp, reference compound] | well tolerated | – | – | 1 h | – | – | – | – |
